Data set [1] addresses T1, Peroxisome proliferator-activated receptor alpha (Homo sapiens) (UniProt Q07869).
T1 sequence (whole entry): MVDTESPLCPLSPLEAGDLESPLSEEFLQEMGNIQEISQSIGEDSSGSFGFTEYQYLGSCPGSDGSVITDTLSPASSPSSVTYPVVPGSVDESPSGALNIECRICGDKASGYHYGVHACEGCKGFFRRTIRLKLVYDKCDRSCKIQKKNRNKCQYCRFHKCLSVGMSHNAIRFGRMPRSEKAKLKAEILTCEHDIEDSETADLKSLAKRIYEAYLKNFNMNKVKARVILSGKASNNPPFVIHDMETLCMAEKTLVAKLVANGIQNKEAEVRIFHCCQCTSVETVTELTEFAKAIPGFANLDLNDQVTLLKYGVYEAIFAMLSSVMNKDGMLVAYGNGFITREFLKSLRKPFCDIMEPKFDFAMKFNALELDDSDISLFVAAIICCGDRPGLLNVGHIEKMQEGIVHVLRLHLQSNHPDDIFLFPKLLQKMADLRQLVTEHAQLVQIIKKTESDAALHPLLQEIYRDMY
Kind of data set: Agonist activity at human PPARalpha ligand binding domain expressed in human HepG2 cells co-transfected with PPRE3-TK-luc assessed as induction of beta-galactosidase activity at 10 uM by transactivation assay. Type of data set: cell-based. The method in brief:
(§1)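 HepG2 cells were transfected with a pSG5 vector carrying hPPARα or hPPARγ cDNA and cotransfected with PPRE3-TK-luc. Firefly luciferase was measured with a commercial assay, and β-galactosidase was read on an ELISA reader. Activity is expressed as fold induction. Single-point testing was at 10 µM for hPPARα and 0.2 µM for hPPARγ, with EC50 given elsewhere.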

Data set [2] addresses T2, Peroxisome proliferator-activated receptor gamma (Homo sapiens) (UniProt P37231).
T2 sequence (whole entry): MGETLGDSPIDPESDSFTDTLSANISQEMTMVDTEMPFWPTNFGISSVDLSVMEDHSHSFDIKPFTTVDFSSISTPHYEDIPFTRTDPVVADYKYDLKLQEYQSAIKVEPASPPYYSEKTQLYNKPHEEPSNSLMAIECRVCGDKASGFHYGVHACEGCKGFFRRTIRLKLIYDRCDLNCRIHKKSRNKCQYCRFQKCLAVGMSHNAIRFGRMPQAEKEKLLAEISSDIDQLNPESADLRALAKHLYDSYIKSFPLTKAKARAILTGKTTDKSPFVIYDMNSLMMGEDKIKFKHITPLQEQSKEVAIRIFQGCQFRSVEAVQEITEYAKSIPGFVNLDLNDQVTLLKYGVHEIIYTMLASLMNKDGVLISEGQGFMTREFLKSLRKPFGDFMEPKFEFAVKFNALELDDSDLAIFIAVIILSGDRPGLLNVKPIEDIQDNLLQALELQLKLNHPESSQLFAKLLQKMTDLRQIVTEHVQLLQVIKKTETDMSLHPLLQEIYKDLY
In words: (§2) Agonist activity at human PPARgamma ligand binding domain expressed in human HepG2 cells co-transfected with PPRE3-TK-luc assessed as induction of beta-galactosidase activity by transactivation assay. Type of data set: cell-based. The method in brief:
as §1

In data set [3] the test system is Mus musculus. Kind of data set: Reduction of triglyceride level in Swiss albino mouse serum at 10 mg/kg/day, po for 6 days relative to control. The format is functional. Details: scale not given: the % may be the effect or the level left. In outline: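 Male Swiss albino mice aged 6–8 weeks were dosed orally at 10 mg/kg/day for 6 days. Serum triglyceride is reported as % change relative to vehicle controls, as the mean of n = 6.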

In data set [4] the target is T3, Peroxisome proliferator-activated receptor alpha (Homo sapiens, UniProt Q07869).
T3 sequence (Q07869 whole entry): T1 sequence (whole entry)
In words: Agonist activity at human PPARalpha ligand binding domain expressed in human HepG2 cells co-transfected with PPRE3-TK-luc assessed as induction of beta-galactosidase activity by transactivation assay. The format is cell-based. The method in brief: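 HepG2 cells were transfected with a pSG5 vector carrying hPPARα or hPPARγ cDNA and cotransfected with PPRE3-TK-luc. Firefly luciferase was measured with a commercial assay, and β-galactosidase was read on an ELISA reader. Activity is expressed as fold induction.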

Data set [5] deals with Rattus norvegicus. Kind of data set: Hypolipidemic activity in high cholesterol fed Sprague-Dawley rat assessed as reduction of triglyceride level at 3 mg/kg/day for 4 days relative to control. Details: scale not given: the % may be the effect or the level left.
The test system of data set [6] is Rattus norvegicus. Kind of data set: Hypolipidemic activity in high cholesterol fed Sprague-Dawley rat assessed as effect on HDL-C level at 3 mg/kg/day for 4 days relative to control.
Data set [7] concerns Mus musculus. Kind of data set: Hypolipidemic activity in db/db mouse assessed as reduction of triglyceride level at 3 mg/kg/day for 6 days relative to control. Type of data set: functional. Details: scale not given: the % may be the effect or the level left. In outline:
(§3)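 Male db/db mice aged 6–8 weeks were dosed daily for 6 days. Plasma glucose and triglycerides were measured, and results are reported as % change relative to vehicle-treated controls.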

Data set [8] deals with T4, Peroxisome proliferator-activated receptor gamma (Homo sapiens, UniProt P37231).
T4 sequence (P37231 whole entry): T2 sequence (whole entry)
The description is as §2. Type of data set: cell-based. In outline: as §1

Data set [9] has as its system Mus musculus. In words: Hypoglycemic activity in db/db mouse assessed as reduction of plasma glucose level at 3 mg/kg/day for 6 days relative to control. Type of data set: functional. Details: scale not given: the % may be the effect or the level left. The method in brief: as §3
The subject of data set [10] is Rattus norvegicus. Kind of data set: Hypolipidemic activity in high cholesterol fed Sprague-Dawley rat assessed as reduction of total cholesterol level at 3 mg/kg/day for 4 days relative to control. Details: scale not given: the % may be the effect or the level left.
Data set [11] concerns Rattus norvegicus. In words: Hypolipidemic activity in high cholesterol fed Sprague-Dawley rat assessed as reduction of LDL-C level at 3 mg/kg/day for 4 days relative to control. Also noted: scale not given: the % may be the effect or the level left.
Data set [12] can be described thus: Half life in Wistar rat at 30 mg/kg, po. Conditions: in vivo. Also noted: dose 30 mg/kg, route oral. Type of data set: ADME, organism-based.
Data set [13] is described as follows: Tmax in Wistar rat at 30 mg/kg, po. Type of data set: ADME, organism-based. Also noted: dose 30 mg/kg, route oral. Conditions: in vivo.
Data set [14] is described as follows: (§4) Cmax in Wistar rat at 30 mg/kg, po. The format is ADME, organism-based. The note with it: Wistar, in vivo. Details: dose 30 mg/kg, route oral.
Data set [15] in a line: (§5) AUC (0 to infinity) in Wistar rat at 30 mg/kg, po. Type of data set: ADME, organism-based, Plasma. Also noted: time infinity, dose 30 mg/kg, route oral. The note with it: Wistar, plasma.
For data set [16], the system named is Rattus norvegicus. Described as §4. The format is ADME, organism-based. Details: dose 30 mg/kg, route oral. Conditions: in vivo.
Data set [17] has as its system Rattus norvegicus. Described as §5. Type of data set: ADME, organism-based, Plasma. Also noted: time infinity, dose 30 mg/kg, route oral. Conditions: in vivo.

Active and inactive are the calls of the source. The rule behind the calls is not given here.

On to `Cc1cccc(Nc2cc(Cl)nc(SCC(=O)O)n2)c1C`, for which, in data set [1], the fold change (FC) stood at 3.3.
Turning to `CS(=O)(=O)Oc1ccc(CCCCC[C@H]2CO[C@@](C)(C(=O)O)OC2)cc1`, in data set [2], the outcome was inactive. In the data set with Mus musculus [3], the Activity is listed as -28%. In data set [4], the EC50 (usually the concentration at which the effect is half-maximal) turned out to be 2.5 µM.
As for `CCO[C@@H](Cc1ccc(OCCc2ccc(OS(C)(=O)=O)cc2)cc1)C(=O)O` [TESAGLITAZAR], the Activity with Rattus norvegicus [5] is listed as -51%; in the data set on Rattus norvegicus [6], 18%; in the data set with Mus musculus [7] it was -60%; in the data set with Mus musculus [3] it was -79%; in the data set with Mus musculus [9], -54%; in the data set with Rattus norvegicus [10], -59%. For the same compound, the Activity in the data set with Rattus norvegicus [11] was -31%. The values for the EC50 in data set [8] and in [4] were 0.013 µM and 0.82 µM, respectively.
`COc1ccc(CCCC[C@H]2CO[C@@](C)(C(=O)O)OC2)cc1`: the fold change (FC) in [1] amounted to 2.5. For the same compound, the Activity in the data set on Mus musculus [3] was -11%.
As to `C[C@]1(C(=O)O)OC[C@@H](CCCCc2ccc(OCc3ccccc3)cc2)CO1`, the fold change (FC) in data set [1] was 2.3. The Activity in the data set on Mus musculus [3] was -25%.
In the case of `CS(=O)(=O)Oc1ccc(CCCC[C@H]2CO[C@@](C)(C(=O)O)OC2)cc1`, in data set [1], the fold change (FC) worked out at 3. For the same compound, the result in [2] was inactive. Moreover, the Activity in the data set on Mus musculus [3] is given as -32%. The EC50 in [4] was determined as 20 µM.
As to `C[C@]1(C(=O)O)OC[C@@H](CCCCc2ccc(F)cc2)CO1`, the fold change (FC) in [1] is 2.3. In addition, in the data set with Mus musculus [3], the Activity was -9%.
As for `CS(=O)(=O)Oc1ccc(CCCCCC[C@H]2CO[C@@](C)(C(=O)O)OC2)cc1`, the half-life – broadly, how long it takes for the measured level to halve – in data set [12] was 720 min. For the same compound, in data set [13], the Tmax (usually the time at which the peak concentration occurs) amounted to 4 h. The Activity is given as -63% in the data set with Rattus norvegicus [5]; 51% in the data set with Rattus norvegicus [6]; -50% in the data set on Mus musculus [7]; -71% with Mus musculus [3]; -53% in the data set on Mus musculus [9]; -56% with Rattus norvegicus [10]. Also, the Activity in the data set with Rattus norvegicus [11] is reported as -46%. Further, the EC50 in [8] and in [4] was 15 µM in each case. In addition, in data set [14], the Cmax (in general, the peak of the concentration-time curve) stood at 127 µg/mL. Besides, in data set [15], the AUC(0-inf) – broadly, total exposure, with the tail of the curve extrapolated – worked out at 1490 µg·h/mL.
In the case of `Cc1ccc(CCCC[C@H]2CO[C@@](C)(C(=O)O)OC2)cc1`, the fold change (FC) in data set [1] came out at 3.2. For the same compound, in the data set with Mus musculus [3], the Activity is reported as -22%.
Take `C[C@]1(C(=O)O)OC[C@@H](CCCCc2ccc(O)cc2)CO1`: in [1], the fold change (FC) amounted to 1.2. In addition, in the data set with Mus musculus [3], the Activity is listed as -15%.
Taken in the same sequence, the figures for `C[C@]1(C(=O)O)OC[C@@H](CCCCc2ccc(Cl)cc2)CO1` were 2.6 and -10%.
As for `CSc1ccc(CCCC[C@H]2CO[C@@](C)(C(=O)O)OC2)cc1`, the fold change (FC) in data set [1] stood at 4. Further, the Activity in the data set on Mus musculus [3] was -14%.
Taken in the same sequence, the figures for `C[S+]([O-])c1ccc(CCCC[C@H]2CO[C@@](C)(C(=O)O)OC2)cc1` (stereo not given in full) were 2 and -12%.
As to `Cc1ccc(-c2nc(CCCC[C@H]3CO[C@@](C)(C(=O)O)OC3)c(C)o2)cc1`, in data set [12], the half-life was 90 min. Besides, the time of peak concentration (Tmax) in data set [13] is 0.67 h. Moreover, the Activity was -54% with Rattus norvegicus [5]; 88% in the data set on Rattus norvegicus [6]; -54% in the data set with Mus musculus [7]; -67% with Mus musculus [3]; -44% in the data set on Mus musculus [9]; -49% in the data set on Rattus norvegicus [10]. For the same compound, the Activity in the data set on Rattus norvegicus [11] is reported as -68%. In addition, in data set [8], the half-maximal effective concentration (EC50) was determined as 7 µM. The Cmax in the data set on Rattus norvegicus [16] is 41 µg/mL. The AUC (usually the area under the concentration-time curve, a measure of exposure) with Rattus norvegicus [17] was 99 µg·h/mL.
Consider `CS(=O)(=O)c1ccc(CCCC[C@H]2CO[C@@](C)(C(=O)O)OC2)cc1`, for which the fold change (FC) in [1] amounted to 1. Also, the Activity in the data set on Mus musculus [3] is on record as -7%.

The values above are taken from ChEMBL document CHEMBL1152220, “Discovery of a highly orally bioavailable c-5-[6-(4-Methanesulfonyloxyphenyl)hexyl]-2-methyl-1,3-dioxane-r-2-carboxylic acid as a potent hypoglycemic and hypolipidemic agent” (Bioorg Med Chem Lett, 2008).
